Test results as given in ChEMBL document CHEMBL1151862, “Quaternary ammonium N,N-dichloroamines as topical, antimicrobial agents” (Bioorg Med Chem Lett, 2009).
Values after ≈ are worked out from the molar mass of the structure shown.

Tests used:
Escherichia coli = test: Antibacterial activity against Escherichia coli ATCC 25922 after 1 hr by CLSI M26-A based method at room temperature; type: functional; details: ATCC 25922, 1 h
In short: (§1)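 Minimum bactericidal (bacteria) or fungicidal (C. albicans) concentration was determined by a modified CLSI M26-A method. Isotonic saline at pH 4 replaced Mueller–Hinton broth because chlorine reacts with broth components. Exposure was shortened from 16–20 h at 35 °C to 1 h at room temperature.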

[1] = Stability in saline solution assessed as half life at pH 4; type: physicochemical
In short: (§2)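 Aqueous half-life is reported in days. Media were saline at pH 4, phosphate at pH 7, and, for some analogs, 0.6% borate buffer at pH 7. Biological testing was limited to analogs with aqueous stability above 24 h at 40 °C.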

Staphylococcus aureus = test: Antibacterial activity against Staphylococcus aureus ATCC 29213 after 1 hr by CLSI M26-A based method at room temperature; type: functional; details: ATCC 29213, 1 h; in short: as §1
[2] = Stability in phosphate buffer assessed as half life at pH 7; type: physicochemical; in short: as §2
[3] = Stability in water assessed as half life at pH 4 at 40 degC; type: physicochemical
Candida albicans = test: Antifungal activity against Candida albicans ATCC 10231 after 1 hr by CLSI M26-A based method at room temperature; type: functional; details: ATCC 10231, 1 h; in short: as §1
[4] = Stability in 0.6% borate buffer assessed as half life at pH 7; type: physicochemical; in short: as §2

half-life [1] [days] | half-life [2] [days] | half-life [3] [days] | half-life [4] [days] | SMILES | MBC (Escherichia coli) [mg/L] | MBC (Staphylococcus aureus) [mg/L] | MFC (Candida albicans) [mg/L]
> 72 | 7 |  |  | CC(C)(CC(=O)OCC[N+]1(C)CCCCC1)N(Cl)Cl.[Cl-] | 2 | 4 | 
 |  | > 95 |  | CC(C)(CC(=O)OCCS(=O)(=O)O)N(Cl)Cl |  |  | 
> 60 |  |  | 20 | C[n+]1ccc(CCC(C)(C)N(Cl)Cl)cc1.[Cl-] | 2 | 8 | 1020
> 180 | 19 |  |  | CC(C)(C[N+](C)(C)CCS(=O)(=O)O)N(Cl)Cl.[Cl-] | 16 | 64 | 128
21 | 23 |  |  | CC(C)(Cc1ncnn1CCS(=O)(=O)O)N(Cl)Cl | 2 (≈ 6.31 µM) | 4 (≈ 12.6 µM) | 64 (≈ 202 µM)
10 | 5 |  |  | CC(C)(c1cn(CCS(=O)(=O)O)nn1)N(Cl)Cl | 4 (≈ 13.2 µM) | 8 (≈ 26.4 µM) | 32 (≈ 106 µM)
37 |  |  | 6 | CC(=O)N1CC[N+](C)(CC(C)(C)N(Cl)Cl)CC1.[Cl-] | 16 | 64 | > 1020

Continued, compound first:

SMILES | half-life [1] [days] | half-life [2] [days] | half-life [3] [days] | half-life [4] [days] | MBC (Escherichia coli) [mg/L] | MBC (Staphylococcus aureus) [mg/L] | MFC (Candida albicans) [mg/L]
Cc1nn(C)c(CC(C)(C)N(Cl)Cl)[n+]1C.[Cl-] | 61 | 4 |  |  | 4 | 8 | 32
CC(C)(C[N+](C)(C)C)N(Cl)Cl.[Cl-] | > 325 | > 396 |  |  | 8 | 16 | 128
Cn1nc[n+](C)c1CC(C)(C)N(Cl)Cl.[Cl-] | 67 | 5 |  |  | 2 | 4 | 16
CC(C)(C[N+]1(C)CCCCC1)N(Cl)Cl.[Cl-] | > 122 | 100 |  |  | 8 | 16 | 64
CN(CCS(=O)(=O)O)C(=O)CC(C)(C)N(Cl)Cl | 1 | 1 |  |  | 1 (≈ 3.26 µM) | 2 (≈ 6.51 µM) | 32 (≈ 104 µM)
CC(C)(CC(=O)NCCS(=O)(=O)O)N(Cl)Cl | 33 |  |  | 36 | 2 (≈ 6.82 µM) | 8 (≈ 27.3 µM) | 64 (≈ 218 µM)
CC(C)(Cc1nc(CS(=O)(=O)O)no1)N(Cl)Cl | 106 | 17 |  |  | 4 (≈ 13.2 µM) | 2 (≈ 6.58 µM) | 16 (≈ 52.6 µM)
C[S+](C)CC(C)(C)N(Cl)Cl.[Cl-] | > 67 | 1 |  |  | 4 | 8 | 128
CC(C)(COCCCS(=O)(=O)O)N(Cl)Cl |  |  | 0.104 |  |  |  | 
CN(CC[N+](C)(C)C)C(=O)CC(C)(C)N(Cl)Cl.[Cl-] | 4 | 6 |  |  | 2 | 16 | 32
CC(C)(CNC(=O)CCS(=O)(=O)O)N(Cl)Cl |  |  | 0.5 |  |  |  | 
Cc1nc(CC(C)(C)N(Cl)Cl)n(CCS(=O)(=O)O)n1 | 46 | 50 |  |  | 4 (≈ 12.1 µM) | 4 (≈ 12.1 µM) | 64 (≈ 193 µM)
CC(C)(CS(=O)(=O)[O-])N(Cl)Cl.[Na+] | > 730 | > 300 |  |  | 2 | 2 | 32
CC(C)(C[N+]1(C)CCOCC1)N(Cl)Cl.[Cl-] | < 1 | < 1 |  |  |  |  | 
